Test results as given in the RNAGym collection of RNA variant scans (doi:10.1126/science.aae0568).
Variants at the floor of the assay were thinned out.

B1: tRNA (parent)
chain: GUUCCGUUGGCGUAAUGGUAACGCGUCUCCCUCCUAAGGAGAAGACUGCGGGUUCGAGUCCCGUACGGAACG

Variants of: B1
Assay: yeast fitness relative to wild type (ratio to wild type); higher = fitter; tRNA-Arg(CCU), competitive growth, 37 C, YPD
How it was run: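 A pool of Saccharomyces cerevisiae strains, each with a tRNA-Arg(CCU) gene variant at the native genomic locus, was competed in YPD at 37°C for 24 hours across six parallel replicates. The variants had been chemically synthesised at a 3% per-site mutation rate over 69 sites, and gene amplicons before and after competition were read by 100-nucleotide paired-end sequencing. Darwinian fitness relative to wild type rested on changes in genotype frequencies. Genotypes required ≥ 100 starting reads, and estimates < 0.5 were set to 0.5.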
With GUUCCGUUGGGGUAAUGGUAACGCGUCUCUCUCCUAAGAAGAAGCCUGUGGGUUCGAGUCCCGUACGGAACG the yeast fitness was 0.614.
In the case of GUUCCGUUGGGGUAAUGGUAACGCGUCUGCGUCCUAAGGAGAAGACUGCGGGUUCGAGUCCCGUACGGAACG, the yeast fitness is reported as no more than 0.5.
In the case of GUUCCGUUGGGGUAAUGGUAACGCGUCUGCCUCCUAAGGAGAAGACUGCCGGUUCGAGUCCCGUACGGAACG, the yeast fitness is reported as no more than 0.5.
With GUUCCGUUGGGGUAAUGGUAACGCGUCUCUCUCCAAAGGAGAAGACUGCGGGGUCGAGUCCCGUACGGACCG the yeast fitness was no more than 0.5.
GUUCCGUUGGGGUAAUGGUAACGCGUCUCGCUCCUAAGGAGAAGACUGUGGGUUCGAGUCGCGUACGGAGCG showed a yeast fitness of no more than 0.5.
Variant GUUCCGUUGGGGUAAUGGUAACGCGUCUCGGACCUAAGGAGAAGACUGCGGGUUCGAGUCCCGUACGGAACG has a yeast fitness of no more than 0.5.
Work on GUUCCGUUGGGGUAAUGGUAACGCGUCUGCCUCCUAAGGAGAAGACUGCGGGUUCGAGUCCCGUACGGAACG yielded a yeast fitness of 0.84.
With GUUCCGUUGGGGUAAUGGUAACGCGUCUUCCUCCUAAGGAGAAGACUGCGGGUUCGAGUCCCGUACGGAACG the yeast fitness was 0.557.
GUUCCGUUGGGGUAAUGGUAACGCGUCUACCUCCGAAGGAGAGGACUGCGGGUUCGAGUCCCGUACGGACCG gave a yeast fitness of no more than 0.5.
GUUCCGUUGGGGUAAUGGUAACGCGUCUGCCUCCUAAGGAGAAGUCUGCGGGUUCGAGUCCCGUACGGAACG gave a yeast fitness of no more than 0.5.
Work on GUUCCGUUGGGGUAAUGGUAACGCGUCUUUCUCCUAAGGAGAAGACUGCGGGUACGAGUCCCGUACGGAACG yielded a yeast fitness of no more than 0.5.
Work on GUUCCGUUGGGGUAAUGGUAACGCGUUUCCCUUCUAAGGAGAAGACUGCGGGUUCGAGUCCCGUACGGAACG yielded a yeast fitness of 0.584.
Work on GUUCCGUUGGGGUAAUGGUAACGCGUCUGCCUCCCAAGGAGAAGACAGCGGGUUCGAGUCCCGUACGCAACG yielded a yeast fitness of no more than 0.5.
For GUUCCGUUGGGGUAAUGGUAACGCGUUUCCCUUCUAAGGAGAAGACUGCGGGUUCGAGUCCGGUACGGAACG, the yeast fitness was no more than 0.5.
Variant GUUCCGUUGGGGUAAUGGUAACGCGUCUUCCUCCUAAGGAGAAGACUGCGGGUUCGGGUCCCGUACGGAACG has a yeast fitness of no more than 0.5.
Variant GUUCCGUUGGGGUAAUGGUAACGCGUCUACCUCCUAAGGAGACGACUGCGGGUUCGAGUCCCGUAAGGAACG has a yeast fitness of no more than 0.5.
For GUUCCGUUGGGGUAAUGGUAACGCGUCUCUCUCCUAAGGAGAAGAGUGCGGGUUCGACUCCCGUACGGAACG, the yeast fitness was 0.617.
In the case of GUUCCGUUGGGGUAAUGGUAACGCGUCUCUCUCCUAAGGAGAAGACUGCGGGUUCGAGUCCCGUACGGAACG, the yeast fitness is reported as 0.643.
GUUCCGUUGGGGUAAUGGUAACGCGUCUCGCUCCUAAGGAGAAGACUGCGGGUUCGAGUCCCGUACGGAACG gave a yeast fitness of no more than 0.5.
GUUCCGUUGGGGUAAUGGUAACGCGUCUCCAUCCUAAGAAGAAGACUACGGGUUCGAGUCUCGUCCGGAACG showed a yeast fitness of 0.56.
In the case of GUUCCGUUGGGGUAAUGGUAACGCGUCUCGCUACUAAGGAGAAGACUGCGGGUUCGCGUCACGUACGGAACG, the yeast fitness is reported as 0.583.
With GUUCCGUUGGGGUAAUGGUAACGCGUCUUCCUCCUAAGGAGAAGACUGCGGGUUCGAGUCACGUCCGGAACG the yeast fitness was no more than 0.5.
In the case of GUUCCGUUGGGGUAAUGGUAACGCGUCUACCUCCUAAGGUGAAGACUGCGGGUUCGAGUCCCGUACGGAACG, the yeast fitness is reported as no more than 0.5.
GUUCCGUUGGGGUAAUGGUAACGCGUCUCUCUCUUAAGGAGAAGACUGCGGGUUCGAGUCCCGUACGGAACG showed a yeast fitness of no more than 0.5.
GUUCCGUUGGGGUAAUGGUAACGCGUCUUCCUCCCCAGGAGAAGACUGCGGGUUCGAGUCCCGUACGGAACG gave a yeast fitness of no more than 0.5.
Variant GUUCCGUUGGGGUAAUGGUAACGCGUCUCUCUCCUAAGGAGAAGGCUGCGGGUUCGUGUCCUGUACGGAACG has a yeast fitness of no more than 0.5.
GUUCCGUUGGGGUAAUGGUAACGCGUCUUUCUCCUAAGGAGAAGACUGCGGGUUCGAGUCCCGUACGGAACG showed a yeast fitness of no more than 0.5.
Work on GUUCCGUUGGGGUAAUGGUAACGCGUCUCCCUGCUAAGGAGAAGACUGCGGGUUCGUGUCCCGUACGGAACG yielded a yeast fitness of no more than 0.5.
GUUCCGUUGGGGUAAUGGUAACGCGUCUCCUUCCUAAGGAGUAGACUGCGGGUUCGAGUCCCGUACGGAUCG showed a yeast fitness of no more than 0.5.
For GUUCCGUUGGGGUAAUGGUAACGCGUCUCCCUACUAAGGGGAAGACUGCGGGUUCGAGUCCAGUACCGAACG, the yeast fitness was no more than 0.5.
In the case of GUUCCGUUGGGGUAAUGGUAACGCGUCUCCGUCCUAAGGAGUAGACUGCGGGUUCGAGUCCCGUACGGAACG, the yeast fitness is reported as 0.527.
Variant GUUCCGUUGGGGUAAUGGUAACGCGUCUCCCUACUAAGGAGAAGACUGCCGGUUCGAGUCCCGUACGGAACG has a yeast fitness of no more than 0.5.
With GUUCCGUUGGGGUAAUGGUAACGCGUCUCACUCCUAAGGAGAAGACUGCGGGUUCGAGUCCGGUACGCAACG the yeast fitness was no more than 0.5.
With GUUCCGUUGGGGUAAUGGUAACGCGUCUCUCUCCUAAGGACAAGACUGCAGGUUCGAGUCCCGUACCGAACG the yeast fitness was no more than 0.5.
GUUCCGUUGGGGUAAUGGUAACGCGUCUCUCUCCUAAGGAGAAGACUGCGGGUACGAGUCCCGUACGGAACG gave a yeast fitness of no more than 0.5.
For GUUCCGUUGGGGUAAUGGUAACGCGUCUCCCUCGUAAGGAGAAGACUGCGGGUUCGAGUCCCGUUCGGAACG, the yeast fitness was no more than 0.5.
GUUCCGUUGGGGUAAUGGUAACGCGUCUCCCUCGUCAGGAGAAGACUGCGGGUUCGAGUCCCGUACGGAACG showed a yeast fitness of no more than 0.5.
GUUCCGUUGGGGUAAUGGUAACGCGUCUACCUCCUAAGGAGACGACUGCGGGUUCGAGUCCCGUACGGAACG gave a yeast fitness of 0.572.
With GUUCCGUUGGGGUAAUGGUAACGCGUCUCCGUCCUAAGGAGAAGACUGCGGGUUAGAGUCCCGUACGGAACG the yeast fitness was 0.618.
In the case of GUUCCGUUGGGGUAAUGGUAACGCGUCUCCCUUCUAAGGAGAAGACUGCGGGUUCGAGUCCCGUACGGAACG, the yeast fitness is reported as no more than 0.5.
GUUCCGUUGGGGUAAUGGUAACGCGUCUCCCUCGUAUGGAGAAGACUGCGGGUUCGAGUCCCGUACGGAACG gave a yeast fitness of no more than 0.5.
Work on GUUCCGUUGGGGUAAUGGUAACGCGUUUCCCUCCUAAGGAGAAGACUGCGGGUUCAGGUCCCGUACGGAACG yielded a yeast fitness of no more than 0.5.
With GUUCCGUUGGGGUAAUGGUAACGCGUCUCCUUCCAAGGGCGAAGACCGCGGGUUCGAGUCCCGGACGGAACG the yeast fitness was no more than 0.5.
With GUUCCGUUGGGGUAAUGGUAACGCGUCUCCUUCCUAAGGAGAAGACUGCGGGUUCGAGUCGCGUACGGAACG the yeast fitness was 0.64.
GUUCCGUUGGGGUAAUGGUAACGCGUCUCCAUCCUAACGAGAAGACUGCGGGUUUGAAUCCCGUACGGAACG gave a yeast fitness of 0.577.
GUUCCGUUGGGGUAAUGGUAACGCGUCUCCCUUCUAAGGAGAAGACUGCGGGUUCGAGCCCCGUACGGAACG gave a yeast fitness of 0.66.
GUUCCGUUGGGGUAAUGGUAACGCGUCUACCUCCUAAGGAGACGACUGCGGGUUCGAGUCCCGCACGGAACG showed a yeast fitness of no more than 0.5.
With GUUCCGUUGGGGUAAUGGUAACGCGUCUUCCUCCUAAGGAGAAGACUGCGGGUUCGAGACCCGUACGGUACG the yeast fitness was no more than 0.5.
In the case of GUUCCGUUGGGGUAAUGGUAACGCGUCUGCGUCCUAAGGAGAAGACUGCGGGUCCGAGUCCCGAACGGAACG, the yeast fitness is reported as no more than 0.5.
GUUCCGUUGGGGUAAUGGUAACGCGUCUGCCUCCUAAGGGAAAGACUGAGGGUUCGAGUCCGGUACGGAACG showed a yeast fitness of 0.751.
For GUUCCGUUGGGGUAAUGGUAACGCGUCUCCCUCAUUAGGAGAAGACUGCGGGUUCGAGUACCGUACGGAACG, the yeast fitness was no more than 0.5.
Work on GUUCCGUUGGGGUAAUGGUAACGCGUCUCCCUCAUAAGGAGAAGACUGCGGGUUCGAGUCCCGUACGGAACG yielded a yeast fitness of 0.585.
Variant GUUCCGUUGGGGUAAUGGUAACGCGUCUCCCUCGUAAGGAGAAGACUGCGGGUUCGAGUCCCGUACGGAACG has a yeast fitness of 0.524.
GUUCCGUUGGGGUAAUGGUAACGCGUCUCCCUCUUAAGGAGAAGACUGCGGGUUCGAGUCCCGUACGGAACG showed a yeast fitness of 0.672.
With GUUCCGUUGGGGUAAUGGUAACGCGUCUCUCUCCUAAGGAGAAGACUGCGGGUUCGAGUCCCGUGCGGAACG the yeast fitness was 0.595.
With GUUCCGUUGGGGUAAUGGUAACGCGUCUCCCUCAUAAGGAGAAGACUGCGGGUUCGAGUACCGUACGGAACG the yeast fitness was no more than 0.5.
With GUUCCGUUGGGGUAAUGGUAACGCGUCUCGCUCCUAUGGAAAAGACUGCGGGCUCGAGUCCCGUACGGUACG the yeast fitness was 0.516.
GUUCCGUUGGGGUAAUGGUAACGCGUCUCCCUCAUAAGGACAAGACUGCGCGUUCAAGUCCCGUACGGAACG gave a yeast fitness of no more than 0.5.
GUUCCGUUGGGGUAAUGGUAACGCGUCUCCGUCCUAAGGAGAAGACCGCGGGUUGGAGUCCCGUACGGAACG gave a yeast fitness of no more than 0.5.
GUUCCGUUGGGGUAAUGGUAACGCGUCUCCCUCAUAAGGAGAAGACUGCGGGAUCGAGUCCCGUACGGAACG showed a yeast fitness of 0.609.
With GUUCCGUUGGGGUAAUGGUAACGCGUCUCUCUCCAAAGGAGAAGACUGCGGGGUCGAGUCCUGUACGGAACG the yeast fitness was no more than 0.5.
In the case of GUUCCGUUGGGGUAAUGGUAACGCGUUACCCUCCUAAGGAGAAGACUGCGGAUUUGAGUCCCGUACGGAACG, the yeast fitness is reported as no more than 0.5.
For GUUCCGUUGGGGUAAUGGUAACGCGUCUCCCUCAUAAGGAGAAAAUUGCGGGUUCGAGUCCCGUACGAAACG, the yeast fitness was no more than 0.5.
In the case of GUUCCGUUGGGGUAAUGGUAACGCGUCUUCCUCCUAAGGAGAAGCCUGCGGGUUCGAGUCCCGUAGGGAACG, the yeast fitness is reported as no more than 0.5.
For GUUCCGUUGGGGUAAUGGUAACGCGUCUCCCUCAUAAGGAGAAGACUGCGGGUUCGACUGCCGUACGGAACG, the yeast fitness was 0.84.
Variant GUUCCGUUGGGGUAAUGGUAACGCGUCUUCCUCCUAAGGAGAAGACCGCGGGUUCGAGUCCCGUAAGGAACG has a yeast fitness of no more than 0.5.
GUUCCGUUGGGGUAAUGGUAACGCGUCUCCUUACUAAGGAGAAGACUGCGGGUUCGAGUCCCGUAUGGAACG showed a yeast fitness of no more than 0.5.
Variant GUUCCGUUGGGGUAAUGGUAACGCGUCUCCCUCGUAAGGAGAAGACUGCGGGUUCGAGCCCCGUACGGAACG has a yeast fitness of no more than 0.5.
Variant GUUCCGUUGGGGUAAUGGUAACGCGUCUCCCUCAUUAGGAGAAGACUACGGCUUCGAGUACUGUACGGAACG has a yeast fitness of no more than 0.5.
With GUUCCGUUGGGGUAAUGGUAACGCGUCUCCCUCGUAAGGAGAAGACUGCGGGUUGGAGUCCCGUACGGAACG the yeast fitness was no more than 0.5.
Work on GUUCCGUUGGGGUAAUGGUAACGCGUUUCCCACCUAAGGAGAAGACUGCGGAUUCGAGUUCCGUACGGACCG yielded a yeast fitness of no more than 0.5.
For GUUCCGUUGGGGUAAUGGUAACGCGUCUUCUUCUUAAGGAGAAGACUGCGGGUUCGAGUCCAGUAUGGAACG, the yeast fitness was no more than 0.5.
With GUUCCGUUGGGGUAAUGGUAACGCGUCUCGCUCAUACGGAGAAGAUUGCGGGUUCGAGUCCCGUACGGAACG the yeast fitness was no more than 0.5.
GUUCCGUUGGGGUAAUGGUAACGCGUCUGCGUCCUAUGGAGAAGACUGCGGGUUCGAGUCCCGUACGGAACG showed a yeast fitness of 0.674.
Work on GUUCCGUUGGGGUAAUGGUAACGCGUCUCCCUGCUAAGGAGAAGACUGCGGGUUCGAGUCCGGUACGGAACG yielded a yeast fitness of no more than 0.5.
